Only some compounds are listed: those with a hit (about 2.3% of all), similar ones and a draw of the others.
OXTR agonist – activates the human oxytocin receptor; P30559; AID 2435; CHO-OTR cells, Fluo-8 calcium fluorescence; normalized: DMSO 0%, oxytocin 100%; 320,000 tested, 0.32% active; activation, % at 3 µM;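 active = activation above the mean of all tested compounds plus 3 SD, cutoff set per screening run, cut at about 20% in these data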;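 note: peak over basal fluorescence ratio from a 100 s FLIPR kinetic read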
TAAR1 ag – human TAAR1 agonism; Q96RJ0; CHO RD-HGA16 TAAR1, Fluo-8 calcium fluorescence; vehicle wells 0%, saturating PEA agonist 100%; activation, % at 3 µM; 360,000 tested, 0.99% active; AID 624467;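 active = activation above the mean activation of all test compounds in the run plus 3 SD, cut at about 38% in these data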
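System: CHO-derived RD-HGA16 cells with stable Gα16 and human TAAR1 / Times: 17-24 h plating, Fluo-8 75 min 37 °C, 30 min RT / Technique: calcium-sensitive Fluo-8 signal, excitation 470-495, emission 515-575 nm / Measure: % activation relative to PEA EC100 response / Benchmarks: DMSO and PEA EC100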
OXTR potentiator – human OXTR potentiation. CHO-OTR cells, Fluo-8 calcium fluorescence, potentiator mode; 0% = oxytocin EC15, 100% = EC100. 320,000 tested, 0.061% active. activation, % at 3 µM. P30559;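 active = activation above that plate's cutoff, the mean activation of tested compounds plus 3 SD, cut at about 6.6% in these data, passing the limit was not always enough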;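 note: 100% uses oxytocin at 75 nM as the full agonist control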
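test system = CHO-OTR cells, human receptor | compound = single-point 3.0 µM | schedule = 6 min compound pre-incubation at room temperature, 100 s kinetic read | signal = Fluo-8 no-wash calcium dye fluorescence, excitation 470-495 nm, emission 515-575 nm | repeats = single well per compound, singlicate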
V1aR counter – activates human V1a receptor in oxytocin agonist counter-screen. CHO-V1R cells, Fluo-8 calcium fluorescence, agonist mode; 0% DMSO, 100% 3 nM vasopressin. 320,000 tested, 0.25% active. P37288. activation, % at 3 µM;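 active = activation above the mean activation of all tested compounds plus 3 SD, per screening run, cut at about 20% in these data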;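 note: signal is peak over basal fluorescence ratio across a 100 second FLIPR read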
Target sequence (P37288 whole entry, looked up): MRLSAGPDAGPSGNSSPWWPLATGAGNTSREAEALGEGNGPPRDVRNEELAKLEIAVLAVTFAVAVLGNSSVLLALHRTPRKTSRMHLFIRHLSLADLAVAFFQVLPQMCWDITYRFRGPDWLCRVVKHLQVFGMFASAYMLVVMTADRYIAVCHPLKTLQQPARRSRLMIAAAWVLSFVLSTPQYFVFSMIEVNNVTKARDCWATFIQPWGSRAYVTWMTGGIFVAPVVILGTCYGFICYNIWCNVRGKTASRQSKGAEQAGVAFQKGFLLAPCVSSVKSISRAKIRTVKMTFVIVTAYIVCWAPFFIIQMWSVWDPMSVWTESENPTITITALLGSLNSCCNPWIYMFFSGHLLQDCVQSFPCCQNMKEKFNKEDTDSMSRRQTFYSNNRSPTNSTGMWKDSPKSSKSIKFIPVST
TAAR1 antag – antagonists of human TAAR1. CHO RD-HGA16 TAAR1, Fluo-8 calcium fluorescence, antagonist. inhibition, % at 3 µM. 360,000 tested, 1.5% active;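 active = inhibition above a per-plate cutoff, the mean inhibition of test compounds on that plate plus 3 SD, cut at about 49% in these data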;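 note: 0% = DMSO plus EC80 beta-PEA response and 100% = DMSO alone without agonist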
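test system = CHO RD-HGA16 cells bearing hTAAR1 | replication = singlicate | controls = DMSO-only wells and EC80 β-PEA-stimulated wells | reagent = EC80 β-phenethylamine stimulus | read-out basis = percent inhibition of PEA-evoked calcium signal, max/basal emission ratio | schedule = seeding 17-24 h prior, 75-min 37 °C, 30-min RT dye loading | signal = kinetic Fluo-8 calcium fluorescence measurement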
TAAR1 ag confirm – human TAAR1 agonism, confirmed; 2,400 tested, 82% active; AID 651783; shares compounds with TAAR1 ag; CHO RD-HGA16 TAAR1, Fluo-8 calcium fluorescence; scaled: DMSO 0%, maximal phenethylamine 100%; activation, % at 3 µM;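 active = activation above a cutoff set at the run's mean compound activation plus 3 SD, cut at about 39% in these data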
Ga16 ag counter – counter-screen for TAAR1 agonists: nonselective agonists in parental cells. 2,400 tested, 50% active. CHO-Ga16 parental, Fluo-8 calcium fluorescence; normalized to maximal ATP response, DMSO zero. shares compounds with TAAR1 ag. AID 651787. activation, % at 3 µM;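 active = activation above the run cutoff, the mean activation over all tested wells plus 3 SD, cut at about 12% in these data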;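 note: 0% = DMSO wells and 100% = maximal ATP response on the peak over basal ratio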
TAAR1 desensitize – human TAAR1 agonist that also desensitizes the receptor; shares compounds with TAAR1 ag; CHO RD-HGA16 hTAAR1, Fluo-8 calcium, beta-PEA response inhibition; inhibition, % at 3 µM; 2,400 tested, 46% active; AID 651951;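 active = inhibition above the run cutoff, the mean inhibition of all test compounds plus 3 SD, cut at about 49% in these data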;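 note: beta-PEA stimulus applied at its EC80; loss of beta-PEA calcium signal after compound pretreatment read as receptor desensitization; 0% = DMSO with beta-PEA at EC80 and 100% = DMSO alone without agonist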
Ga16 antag count – nonselective Ga16 antagonist in TAAR1 agonist counter-screen. shares compounds with TAAR1 ag. CHO-Ga16 ATP-induced calcium, Fluo-8 fluorescence. inhibition, % at 3 µM. 2,400 tested, 39% active. AID 651952;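 active = inhibition above the plate's mean compound inhibition plus 3 SD, computed per plate, cut at about 22% in these data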;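 note: 0% = EC80 ATP with DMSO and 100% = DMSO wells without ATP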
* marks the source's active call; other numbers are inactive results; · = not tested or not shown.

SMILES	OXTR agonist	TAAR1 ag	OXTR potentiator	V1aR counter	TAAR1 antag	TAAR1 ag confirm	Ga16 ag counter	TAAR1 desensitize	Ga16 antag count
CCNc1ccc2noc3c2c1C(=O)c1ccccc1-3	110*	318*	-11	78*	90*	114*	127*	66*	66*
CN(CCNC(=O)c1cn(C)c2ccc(S(=O)(=O)N(C)C)cc2c1=O)CCc1ccccc1	0	44*	-4	0	-17	55*	1	5	-8
CCCOc1ccc(C(=O)NNC(=S)NC(=O)c2ccccc2[N+](=O)[O-])cc1	2	79*	-4	5	26	28	28*	16	27*
COc1cc(-c2noc(C)c2C#CCO)cc(OC)c1OC	0	5	-8	-1	-15	·	·	·	·
CC1C(c2ccccc2)OCCN1C(=S)Nc1ccc(S(=O)(=O)N2CCCCC2)cc1 (configuration not stated)	·	55*	·	·	10	56*	7	34	32*
CC1CCCN(c2ccc(C(=O)NCc3ccc4c(c3)OCO4)cc2[N+](=O)[O-])C1 (configuration not stated)	-2	2	-2	-1	-4	·	·	·	·
O=C(Nc1ccccc1)Nc1nccs1	1	47*	-4	6	18	85*	3	49*	7
CCc1nc2ccc(C(=O)Nc3ccc(NC(C)=O)cc3)cn2c1N(C)CCC(C)C	·	17	·	·	30	·	·	·	·
CCN(CC(=O)NCc1ccc(Cl)cc1)C(=O)CSc1ccc(Br)cc1	-1	0	-12	3	28	·	·	·	·
O=C(NCC1CCCO1)c1ccc(NC(=O)c2ccc(Br)cc2)cc1 (configuration not stated)	0	78*	-6	2	-31	95*	8	71*	7
Cc1c(C(=O)NCc2ccc3c(c2)OCCO3)sc(=O)n1Cc1ccc2c(c1)OCO2	·	3	·	·	25	·	·	·	·
O=C(O)c1cn(Cc2ccccc2Cl)c2ccc(S(=O)(=O)N3CCOCC3)cc2c1=O	0	10	-23	0	-3	·	·	·	·
COc1ccccc1CCC(=O)Nc1ccc2c(c1)c(=O)n(C)n2Cc1cccc(C(F)(F)F)c1	·	8	·	·	15	·	·	·	·
CCN1C(=O)[C@H]2[C@@H](c3ccccc3)N[C@]3(CCCN(Cc4ccccc4)C3=O)[C@H]2C1=O	·	2	·	·	-8	·	·	·	·
N#C/C(=C\c1ccc(N2CCOCC2)o1)c1ccccc1	2	21	1	1	23	·	·	·	·
CC(NCC(O)COCCC12CC3CC(CC(C3)C1)C2)c1ccccc1 (configuration not stated)	9	84*	-6	5	87*	70*	42*	77*	64*
CCOc1ccc(-c2c(C(=O)N/N=C/c3ccc(C)cc3)nnn2-c2nonc2N)cc1	16	122*	9	15	34	118*	73*	76*	48*
Cc1nnc(NC(=O)c2sc3nc(-c4cccs4)cc(C(F)(F)F)c3c2N)s1	98*	78*	-13	44*	89*	62*	77*	80*	80*
CCCCNC(=O)c1sc(=S)n2c1[nH]c(=O)c1ccc(C(=O)NCCc3ccc(OC)c(OC)c3)cc12	-1	·	-7	1	·	·	·	·	·
COc1cccc(CNC(=O)[C@H]2CCCN2C(=O)[C@H]2CCCN2C(=O)N2CCOCC2)c1	·	1	·	·	0	·	·	·	·
O=C(O)CSCC(=O)N1CCN(S(=O)(=O)c2cc(Cl)cc(Cl)c2)CC1	1	4	-8	1	-21	·	·	·	·
O=C(NCCc1ccccc1)C(=O)NCC1OCCN1S(=O)(=O)c1ccc2c(c1)OCCO2 (configuration not stated)	0	58*	-14	2	33	77*	6	58*	21
COc1ccc(N2CC(C(=O)N[C@@H](C)C(=O)NCCc3ccccc3)CC2=O)cc1 (some centres not stated)	0	62*	-4	0	-33	48*	-1	5	0
NC(=S)NNC(=O)C12CC3CC(CC(C3)C1)C2	34*	140*	-17	23*	80*	136*	108*	102*	94*
Cc1cc(S(=O)(=O)Nc2cccc(Cl)c2)c(C)s1	-2	40*	-10	-1	12	60*	10	17	12
SMILES	OXTR agonist	TAAR1 ag	OXTR potentiator	V1aR counter	TAAR1 antag	TAAR1 ag confirm	Ga16 ag counter	TAAR1 desensitize	Ga16 antag count
CC(C)c1ccc(N2C(=O)/C(=C/N(C)C)SC2=S)cc1	38*	59*	-19	25*	49*	58*	56*	51*	65*
CC(C)(C)CN1CCN(Cc2cc3ccccc3[nH]2)CC1CCO (configuration not stated)	3	5	2	2	-19	·	·	·	·
Cc1cccc(NC(=O)C(=O)NCc2ccc3c(c2)OCO3)c1C	2	56*	-4	1	36	10	1	1	-1
CC(C)[C@H](NC(=O)OC(C)(C)C)c1cc(C(=O)NCCO)c(N)s1	·	1	·	·	-28	·	·	·	·
CCCCN1C(=O)/C(=C/C=C2\N(C)c3ccccc3C2(C)C)SC1=S	7	·	-15	16	·	·	·	·	·
O=C1NC[C@H](CCCCN2C[C@H](Cc3ccc(O)cc3)N(CCC3CCCCC3)C(=O)C2=O)N(CC2CCCCC2)C1=O	·	3	·	·	-15	·	·	·	·
Cc1cc(C(=O)COC(=O)c2ccc(O)cc2)c(C)n1CCc1ccc(F)cc1	4	36	-12	2	20	·	·	·	·
CC(CCc1ccccc1)NC(=O)c1ccccc1C(=O)O (configuration not stated)	0	48*	-15	0	-12	63*	20*	2	2
Nc1nonc1-n1nnc(C(=O)N/N=C/c2cccs2)c1-c1ccc2c(c1)OCO2	35*	141*	-12	52*	66*	122*	81*	65*	28*
Cc1ccc(-c2c(C(=O)N/N=C/c3ccoc3)nnn2-c2nonc2N)cc1	6	73*	-5	10	20	87*	59*	14	6

Compound activity from PubChem BioAssay.
